Data taken from ChEMBL document CHEMBL5338759, “N-Phenyl-1-(phenylsulfonyl)-1H-1,2,4-triazol-3-amine as a New Class of HIV-1 Non-nucleoside Reverse Transcriptase Inhibitor” (J Med Chem, 2023).
pIC50: −log10 of the molar value.

Columns and labels:
[1] = tested on: Human immunodeficiency virus 1; assay: Antiviral activity against HIV1 harboring K103N mutant infected in human TZM-bl cells; type: functional, organism-based; settings: Human immunodeficiency virus 1, TZM-bl
Method in brief: (§1)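 TZM-bl cells (2x10⁵/mL) were infected with mutant virus in the presence of 15 µg/mL DEAE-dextran. A17 (IIIB variant) was grown in H9 cells; the other mutants were NL4-3-based plasmids transfected into 293T cells, then expanded in H9 cells. Compounds were tested at 0.05–500 nM (DMSO constant within an assay) for 48 hr at 37°C. Read-out was luciferase RLU from lysed cells, with at least 6 replicates over multiple days.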

[2] = Safety index, ratio of TC10 for neurotoxicity in mouse primary neurons assessed as loss of MAP-2 intensity to EC50 for antiviral activity against wild type HIV1 IIIB infected in human TZM-bl cells; type: toxicity, cell-based
Method in brief: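 Primary neuronal cultures from cortex/hippocampus of E16 CD1 mouse embryos (>95% neurons). Cells were then methanol:acetic acid-fixed and MAP-2 stained, and intensity was image-quantified. S-index = TC10/(100×EC50 vs HIV-1 IIIB in TZM-bl).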

[3] = Subacute toxicity in BALB/c mouse assessed as effect on adrenal gland weight at 25 to 250 mg/kg, IG measured daily for 30 days; type: organism-based; settings: in vivo, po, 720 h, dose 25-250 mg/kg, time 30 day
[4] = AUC (0 to 24 hrs) in BALB/c mouse brain at 250 mg/kg, IG measured at 0.5 to 24 hrs by HPLC-MS analysis; type: ADME, organism-based; parameters: dose 250 mg/kg, time 0.5-24 hrs, route ig; settings: po
Method in brief: (§2)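 Mice averaging 20 g (24 animals) were fasted 1 h before and 1 h after dosing. They received 250 mg/kg as 0.5 ml suspension in 1% CMC, 0.05% Tween 80 by intragastric intubation. Blood and brain were taken after decapitation at 0.5, 1, 2, 3, 5, 8 and 24 h (3 per time point). Plasma was frozen at -20°C and brain at -120 °C. Quantification was by UPLC-HRMS (ESI+, EIC m/z 476.0691) against plasma-matrix standards. Parameters were derived by noncompartmental analysis; LLOQ 5 ng/ml, with values below it set to 2.5.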

[5] = tested on: Human immunodeficiency virus 1; assay: Antiviral activity against HIV1 harboring L100I/K103N double mutant infected in human TZM-bl cells; type: functional, organism-based; settings: Human immunodeficiency virus 1, TZM-bl
[6] = Subacute toxicity in BALB/c mouse assessed as reduction in WBC count at 25 to 250 mg/kg, IG measured daily for 30 days; type: organism-based; settings: in vivo, po, 720 h, dose 25-250 mg/kg, time 30 day
[7] = Subacute toxicity in BALB/c mouse assessed as reduction in RBC count at 25 to 250 mg/kg, IG measured daily for 30 days; type: organism-based, Erythrocyte; settings: in vivo, po, 720 h, dose 25-250 mg/kg, time 30 day
[8] = Half life in BALB/c mouse plasma at 250 mg/kg, IG measured at 0.5 to 24 hrs by HPLC-MS analysis; type: ADME, organism-based; settings: in vivo, po, time 0.5-24 hrs; method in brief: as §2
TZM = assay: Cytotoxicity against human TZM-bl cells assessed as reduction in cell viability by MTS assay; type: functional
[9] = Subacute toxicity in BALB/c mouse assessed as effect on kidney weight at 25 to 250 mg/kg, IG measured daily for 30 days; type: organism-based; settings: in vivo, po, 720 h, dose 25-250 mg/kg, time 30 day
[10] = Neurotoxicity in mouse primary neurons assessed as loss of MAP-2 intensity at 0.0001 to 10 uM incubated for 48 hrs by semi-quantitative analysis; settings: neuron
[11] = Cmax in BALB/c mouse brain at 250 mg/kg, IG measured at 0.5 to 24 hrs by HPLC-MS analysis; type: ADME, organism-based; parameters: time 0.5-24 hrs, dose 250 mg/kg, route ig; settings: po; method in brief: as §2
[12] = Selectivity ratio of IC50 for antiviral activity against wild type HIV1 IIIB infected in human TZM-bl cells to IC50 for antiviral activity against HIV1 harboring Y181C mutant infected in human TZM-bl cells; type: toxicity, cell-based; settings: human immunodeficiency virus 1
Method in brief: (§3)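 TZM-bl cells (2x10⁵/mL) with 15 µg/mL DEAE-dextran were infected with HIV-1 IIIB, A17 (K103N/Y181C) IIIB variant, or NL4-3-based NNRTI-resistant mutants. Compound was present at 0.05–500 nM (DMSO held constant, 0.005% or 0.05%) for 48 hr at 37°C, 5% CO₂.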

[13] = Subacute toxicity in BALB/c mouse assessed as reduction in alkaline phosphatase level at 250 mg/kg, IG measured daily for 30 days; type: organism-based; settings: in vivo, po, 720 h, time 30 day
Method in brief: (§4)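 Dosing was daily intragastric 25 or 250 mg/kg in 1% starch gel (0.2 ml/20 g) for 30 days in male Balb/C mice, 17 per group, with starch gel controls. After the final dose, mice were fasted for 2 h with water available, then bled. Serum was clotted for 30 min at room temperature and centrifuged at 3500 rpm. Total protein, urea, creatinine, AST, ALT and alkaline phosphatase were assayed and compared by Mann-Whitney with Holm-Šídák, p < 0.05.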

[14] = Selectivity ratio of IC50 for antiviral activity against wild type HIV1 IIIB infected in human TZM-bl cells to IC50 for antiviral activity against HIV1 harboring L100I/K103N double mutant infected in human TZM-bl cells; type: toxicity, cell-based; settings: human immunodeficiency virus 1; method in brief: as §3
[15] = Subacute toxicity in BALB/c mouse assessed as pathological change in liver at 25 to 250 mg/kg, IG measured daily for 30 days by H and E staining based histological analysis; type: organism-based; settings: in vivo, po, 720 h, dose 25-250 mg/kg, time 30 day
Method in brief: (§5)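 Male Balb/C mice (17 per group) received 25 or 250 mg/kg intragastrically in 1% starch gel once daily for 30 days, against starch gel controls. Internal organs were examined macroscopically after the study. Sections were paraffin-embedded and stained with hematoxylin and eosin.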

[16] = Subacute toxicity in BALB/c mouse assessed as reduction in urea level at 25 to 250 mg/kg, IG measured daily for 30 days; type: organism-based; settings: in vivo, po, 720 h, dose 25-250 mg/kg, time 30 day; method in brief: as §4
[17] = Subacute toxicity in BALB/c mouse assessed as pathological change in spleen at 25 to 250 mg/kg, IG measured daily for 30 days by H and E staining based histological analysis; type: organism-based; settings: in vivo, po, 720 h, dose 25-250 mg/kg, time 30 day; method in brief: as §5
[18] = target: Voltage-gated inwardly rectifying potassium channel KCNH2 (Homo sapiens, UniProt Q12809); assay: Inhibition of hERG by fluorescence polarization assay; type: toxicity
Voltage-gated inwardly rectifying potassium channel KCNH2, sequence (Q12809 whole entry): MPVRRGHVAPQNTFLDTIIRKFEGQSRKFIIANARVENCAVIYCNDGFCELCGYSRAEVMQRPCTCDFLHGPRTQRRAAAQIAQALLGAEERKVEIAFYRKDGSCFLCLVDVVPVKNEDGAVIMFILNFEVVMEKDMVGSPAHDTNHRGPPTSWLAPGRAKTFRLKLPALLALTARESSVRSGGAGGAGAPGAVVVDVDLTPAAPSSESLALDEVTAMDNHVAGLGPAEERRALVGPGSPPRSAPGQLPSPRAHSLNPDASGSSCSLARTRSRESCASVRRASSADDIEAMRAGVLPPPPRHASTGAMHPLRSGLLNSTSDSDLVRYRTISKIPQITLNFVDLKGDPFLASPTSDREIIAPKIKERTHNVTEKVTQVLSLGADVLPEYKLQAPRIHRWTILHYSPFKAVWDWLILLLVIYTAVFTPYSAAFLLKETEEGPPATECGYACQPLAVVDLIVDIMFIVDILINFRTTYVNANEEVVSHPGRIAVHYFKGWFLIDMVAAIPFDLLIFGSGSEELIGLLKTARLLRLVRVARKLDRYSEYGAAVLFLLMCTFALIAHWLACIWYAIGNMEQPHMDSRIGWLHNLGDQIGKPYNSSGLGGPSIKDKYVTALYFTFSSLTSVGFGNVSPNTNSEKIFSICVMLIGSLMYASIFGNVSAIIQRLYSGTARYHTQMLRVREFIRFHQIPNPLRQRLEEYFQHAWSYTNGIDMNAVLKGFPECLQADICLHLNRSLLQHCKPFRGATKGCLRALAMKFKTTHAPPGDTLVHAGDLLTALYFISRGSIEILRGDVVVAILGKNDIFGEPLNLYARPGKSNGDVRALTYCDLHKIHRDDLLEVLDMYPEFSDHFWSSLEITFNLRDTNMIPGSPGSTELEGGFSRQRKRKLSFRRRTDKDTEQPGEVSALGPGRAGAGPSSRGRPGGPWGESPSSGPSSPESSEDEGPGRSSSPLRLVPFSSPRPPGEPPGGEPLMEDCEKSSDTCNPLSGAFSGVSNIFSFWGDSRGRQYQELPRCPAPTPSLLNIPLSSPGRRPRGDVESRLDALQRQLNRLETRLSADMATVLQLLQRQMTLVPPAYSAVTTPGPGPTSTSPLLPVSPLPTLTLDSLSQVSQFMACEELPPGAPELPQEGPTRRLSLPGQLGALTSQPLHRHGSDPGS

[19] = tested on: Human immunodeficiency virus 1; assay: Antiviral activity against HIV1 harboring Y181C mutant infected in human TZM-bl cells; type: functional, organism-based; settings: Human immunodeficiency virus 1, TZM-bl; method in brief: as §1
[20] = Subacute toxicity in BALB/c mouse assessed as pathological change in heart at 25 to 250 mg/kg, IG measured daily for 30 days by H and E staining based histological analysis; type: organism-based; settings: in vivo, po, 720 h, dose 25-250 mg/kg, time 30 day; method in brief: as §5
[21] = Subacute toxicity in BALB/c mouse assessed as reduction in aminotransferases level at 25 to 250 mg/kg, IG measured daily for 30 days; type: organism-based; settings: in vivo, po, 720 h, dose 25-250 mg/kg, time 30 day; method in brief: as §4
[22] = Metabolic stability in mouse liver microsome measured up to 60 mins presence of NADPH; type: ADME; settings: microsomes, 1 h
[23] = Metabolic stability in human liver microsome measured up to 60 mins presence of NADPH; type: ADME; settings: microsomes, 1 h
[24] = AUC (0 to 24 hrs) in BALB/c mouse plasma at 250 mg/kg, IG measured at 0.5 to 24 hrs by HPLC-MS analysis; type: ADME, organism-based; parameters: time upper 24 hrs, time lower 0.5 hrs, dose 250 mg/kg, route ig; settings: po; method in brief: as §2
[25] = Subacute toxicity in BALB/c mouse assessed as effect on thymus weight at 25 to 250 mg/kg, IG measured daily for 30 days; type: organism-based; settings: in vivo, po, 720 h, dose 25-250 mg/kg, time 30 day

N#C/C=C/c1ccc2c(S(=O)(=O)n3nc(Nc4ccc(C#N)c(Cl)c4)nc3N)cccc2c1
pIC50 [1]: 8.23 | Ratio [2]: Not Active | Activity [3]: Non-Toxic | AUC(0-t) [4]: 142 µg·h/mL | pIC50 [5]: 5.98 | Activity [6]: Non-Toxic | Activity [7]: Non-Toxic | t1/2 [8]: 7.7 h | CC50 (TZM): 4800 nM | Activity [9]: Non-Toxic | Activity [10]: Non-Toxic | Cmax [11]: 40.3 ng/100 mg | Ratio IC50 [12]: 16 | Activity [13]: Non-Toxic | Ratio IC50 [14]: 75 | Activity [15]: Toxic | Activity [16]: Non-Toxic | Activity [17]: Non-Toxic | pIC50 [18]: 4.94 | pIC50 [19]: 8.43 | Activity [20]: Non-Toxic | Activity [21]: Toxic | Stability [22]: Stable | Stability [23]: Stable | AUC(0-t) [24]: 397 µg·h/mL | Activity [25]: Non-Toxic
